High-throughput results deposited in PubChem by The Scripps Research Institute Molecular Screening Center.
SMARCA2 activ – SMARCA2 function activation, primary screen; MG213 cells, MMTV-luciferase reporter, dexamethasone, overnight; activation, % at 9.1 µM; 370,000 compounds, 1% hits; AID 652017; in the data active means activation above about 7.8%;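 further: 0% = vehicle wells and 100% = reference activator wells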
NR2F2 inh – inhibitors of human COUP-TFII (NR2F2) | inhibition, % at 8.6 µM | 370,000 compounds, 0.7% hits | HEK293T NGFI-A luciferase reporter, luminescence | AID 686940 | P24468;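 active means inhibition above a per-plate cutoff, mean inhibition of test wells between control levels plus 3 SD, cut at about 38% in these data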;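 further: cells cotransfected with COUP-TFII expression vector driving the NGFI-A reporter; 0% = median of COUP-TF2 test wells and 100% = reporter-only cells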
Target sequence (P24468 whole entry, looked up): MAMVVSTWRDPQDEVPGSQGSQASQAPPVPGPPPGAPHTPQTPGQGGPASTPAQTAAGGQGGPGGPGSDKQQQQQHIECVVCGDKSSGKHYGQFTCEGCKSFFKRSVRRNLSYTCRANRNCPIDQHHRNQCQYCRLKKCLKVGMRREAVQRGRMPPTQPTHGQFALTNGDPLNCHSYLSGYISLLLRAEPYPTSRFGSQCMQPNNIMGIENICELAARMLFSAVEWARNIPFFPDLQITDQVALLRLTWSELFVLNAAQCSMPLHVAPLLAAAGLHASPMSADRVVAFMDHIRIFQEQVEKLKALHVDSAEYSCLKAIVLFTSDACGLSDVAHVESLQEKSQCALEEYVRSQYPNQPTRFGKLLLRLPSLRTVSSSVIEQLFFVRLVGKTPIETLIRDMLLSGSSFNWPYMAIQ
NR2E3 ag-1 – agonists of human nuclear receptor NR2E3; 320,000 compounds, 0.12% hits; inhibition of corepressor binding, % at 4.78 µM; AID 2300; GST-NR2E3/biotin-RetCOR TR-FRET, 1536-well; Q9Y5X4;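 active means percent inhibition above the cutoff of mean plus 3 SD of all tested compounds, set per screening campaign, cut at about 20% in these data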;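 further: 0% = DMSO wells and 100% = biotin wells as full block of FRET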
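Material – GST-tagged NR2E3 plus biotinylated RetCOR corepressor · Quantity – NR2E3 fusion 1.35 nM · Times – 5 h incubation at 4 °C · Medium – pH 7.5 Tris-based buffer · Technique – TR-FRET, Eu(K)-anti-GST donor, streptavidin-D2 acceptor, ex 340, em 617/671 nm · Benchmarks – high control biotin, low control 0.6% DMSO · Format – 1536-well plates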
GalR3 antag – blocks the human galanin receptor 3 | AID 651719 | inhibition, % at 3 µM | O60755 | 360,000 compounds, 0.44% hits | HEK293 GalR3-CNG cAMP membrane potential fluorescence; galR3 body fused to GalR1 C-terminus;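 active means inhibition above the screen-wide average plus 3 SD, cut at about 13% in these data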;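 further: forskolin and galanin both at EC90 stimulate the cells; cAMP rise reported by CNG channel membrane potential dye signal; 0% = forskolin plus galanin with DMSO and 100% = forskolin alone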
NR2E3 ag-2 – activates human NR2E3 receptor; CHO-S Gal4-NCOR/VP16-NR2E3 two-hybrid, luciferase; inhibition of corepressor binding, % at 3.98 µM; 360,000 compounds, 0.35% hits; AID 602229;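 active means inhibition above the mean of all tested compounds plus 3 SD, cut at about 70% in these data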;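 further: 0% = DMSO with NR2E3 transfected cells and 100% = cells lacking NR2E3 construct; higher means lower luciferase signal from less NR2E3 corepressor binding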
NR2E3 ag confirm – NR2E3 (human) agonism, confirmation; shares compounds with NR2E3 ag-1; cell-free NR2E3 corepressor release, TR-FRET, 5 h; activation (reported as inhibition), % at 3.98 µM; 360 compounds, 39% hits; in the data active means activation above about 20%
PPARg-NCOR2 ctr – counter-screen for NR2E3 agonists: human PPARgamma-NCOR2 interaction agonists | inhibition, % at 3.98 µM | shares compounds with NR2E3 ag-1 | 360 compounds, 45% hits | AID 504787 | TR-FRET PPARg-NCOR2 coregulator interaction, biochemical; in the data active means inhibition above about 20%;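 further: 0% = DMSO vehicle and 100% = wells without protein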
Active calls of the source: *. A selection: hits, their analogues and other compounds. The true share with any hit is near 2.2%.

How did O=c1c2ccccc2[nH]c(=S)n1-c1ccc(Br)cc1 do in these assays?
SMARCA2 activ: -3; NR2F2 inh: 14; NR2E3 ag-1: 36*; GalR3 antag: -4; NR2E3 ag-2: -20; NR2E3 ag confirm: -7; PPARg-NCOR2 ctr: -4

Results for C=CC1C[N+]2(C)CCC1CC2C(O)c1ccnc2ccccc12 (stereo unspecified) ?
SMARCA2 activ: 1; NR2F2 inh: 29; GalR3 antag: -1

What do the screens show for `O=C(NCCN1CCC2(CC1)C(=O)NCN2c1ccccc1)c1cccc2c1-c1ccccc1C2=O`?
SMARCA2 activ: -3; NR2F2 inh: 18; GalR3 antag: -4

How did CN(C)C(=O)Oc1ccc(OC(=O)N(C)C)cc1 do in these assays?
SMARCA2 activ: 4; NR2F2 inh: 17; NR2E3 ag-1: -1; GalR3 antag: -4; NR2E3 ag-2: -2

How did CN1CN(c2ccccc2)C2(CCN(CCCSc3ccccc3NC(=O)/C=C/c3ccccc3)CC2)C1=O do in these assays?
SMARCA2 activ: -7; NR2F2 inh: 39*; GalR3 antag: -5; NR2E3 ag-2: -3

How did O=C(C(=O)N1CCOCC1)c1cn(CCCOc2ccccc2)c2ccccc12 do in these assays?
SMARCA2 activ: -2; NR2F2 inh: 4; NR2E3 ag-1: 0; GalR3 antag: -5; NR2E3 ag-2: 2

What do the screens show for `CCCCn1c(NC(=O)c2ccc(Br)o2)c(C(=O)OCC)c2nc3ccccc3nc21`?
SMARCA2 activ: 0; NR2F2 inh: 17; NR2E3 ag-1: 30*; GalR3 antag: -7; NR2E3 ag-2: -9

How did CCOC(=O)C(NC(C)=O)C(OC(C)=O)c1cccc(N(CCCl)CCCl)c1 (stereo unspecified) do in these assays?
SMARCA2 activ: 2; NR2F2 inh: 7; NR2E3 ag-1: 0; GalR3 antag: 13*; NR2E3 ag-2: -6

How did O=C(NCCN1CCC2(CC1)C(=O)NCN2c1ccccc1)c1ccc(F)c(F)c1 do in these assays?
SMARCA2 activ: -3; NR2F2 inh: 13; GalR3 antag: -10

How did CC12CCC(O)CC1CCC1C2CCC2(C)C(C(=O)CO)CCC12 (stereo unspecified) do in these assays?
SMARCA2 activ: 0; NR2F2 inh: 19; GalR3 antag: 2; NR2E3 ag-2: 11

Results for O=C1C2CC=CCC2C(=O)N1SC(Cl)(Cl)Cl (stereo unspecified) ?
SMARCA2 activ: 2; NR2F2 inh: 15; GalR3 antag: 35*

What do the screens show for `c1ccc(Cn2nnnc2C2CN=C(c3ccccc3)c3ccccc3N2)cc1` (stereo unspecified)?
SMARCA2 activ: -3; NR2F2 inh: 0

How did C=CCCC(NC(=O)OCc1ccccc1)P(=O)(Oc1ccccc1)Oc1ccccc1 (stereo unspecified) do in these assays?
NR2F2 inh: 3

Results for C[C@H]1[C@H](OC(=O)CCC(=O)NCc2ccc(C(=O)O)cc2)O[C@@H]2O[C@@]3(C)CC[C@H]4[C@H](C)CC[C@@H]1C24OO3 ?
NR2E3 ag-1: -2; NR2E3 ag-2: 93*

What do the screens show for `C[C@H](NC(=O)OCc1ccccc1)[P+](=O)O`?
SMARCA2 activ: -1; NR2F2 inh: -11

Results for C[C@H]1O[C@@H](OC2CC[C@]3(C=O)[C@H]4CC[C@]5(C)[C@@H](C6=CC(=O)OC6)CC[C@]5(O)[C@@H]4CC[C@]3(O)C2)CC2OC(C)(C)OC21 (stereo partly specified) ?
SMARCA2 activ: -8; NR2F2 inh: 75*; NR2E3 ag-1: -3; GalR3 antag: 34*; NR2E3 ag-2: -12

How did CN(C)C(=O)Oc1ccc(C(=O)c2ccccc2)cc1 do in these assays?
SMARCA2 activ: 7.9*; NR2F2 inh: -15; NR2E3 ag-1: -1; GalR3 antag: -7; NR2E3 ag-2: -10

Results for O=c1[nH]c(=O)n(CCC2=CCCCC2)c(O)c1C=NC1CCN(Cc2ccccc2)CC1 ?
SMARCA2 activ: -5; NR2F2 inh: 52*; NR2E3 ag-1: 0; GalR3 antag: 2; NR2E3 ag-2: -12
